Assay results taken from ChEMBL document CHEMBL1122055, “DL-threo-beta-Fluoroaspartate and DL-threo-beta-fluoroasparagine: selective cytotoxic agents for mammalian cells in culture” (J Med Chem, 1982).

What was measured:
H4 [1] = assay: Tested for its reversal effect on growth of H4 cells at 330 + 40 ug/mL concentrations of L-aspargine and DL-threo-beta-fluoroaspartate; assay type: functional
In short: (§1)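 H4 hepatoma cells seeded at 8×10^3 per 35-mm dish in F 10+ medium. On day 4, the medium was renewed and treatments started, including L-aspartate or L-asparagine. Incubation 72 h, then Lowry total cell protein per dish. Results reported as % of untreated control, mean of duplicate dishes.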

H4 [2] = assay: Tested for its reversal effect on growth of H4 cells at 133 + 50 ug/mL concentrations of L-aspargine and DL-threo-beta-fluoroaspartate; assay type: functional
In short: (§2)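 Rat hepatoma H4 cells seeded at 1.4×10^4 per 35-mm dish in MEM+. On day 4, fresh MEM+ was added, with treatments including L-aspartate or L-asparagine. Exposure 66 h, then total cell protein per dish measured by Lowry. Results expressed as % of untreated control protein, mean of duplicate dishes.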

H4 (Rattus norvegicus) [3] = assay: Tested for its reversal effect on growth of H4 cells at 133 ug/mL concentrations of L-aspargine and DL-threo-beta-fluoroaspartate
H4 (Rattus norvegicus) [4] = assay: Tested for its reversal effect on growth of H4 cells at 330 ug/mL concentrations of L-aspargine and DL-threo-beta-fluoroaspartate
H4 [5] = assay: Tested for its reversal effect on growth of H4 cells at 330 + 5 ug/mL concentrations of L-aspargine and DL-threo-beta-fluoroaspartate; assay type: functional; in short: as §1
H4 [6] = assay: Tested for its reversal effect on growth of H4 cells at 133 + 5 ug/mL concentrations of L-aspargine and DL-threo-beta-fluoroaspartate; assay type: functional; in short: as §2

Compound | Cell protein in untreated control (H4 [1]) | Cell protein in untreated control (H4 [2]) | other results
NC(=O)C(F)[C@H](N)C(=O)O.NC(=O)C[C@H](N)C(=O)O (mixture of isomers; form 2) | 80% | 19% | –
NC(=O)C[C@H](N)C(=O)O [ASPARAGINE] | – | – | Cell protein in untreated control (H4 (Rattus norvegicus) [3]): 103%; Cell protein in untreated control (H4 (Rattus norvegicus) [4]): 100%
NC(=O)C[C@H](N)C(=O)O.NC(C(=O)O)C(F)C(=O)O (racemic) | – | – | Cell protein in untreated control (H4 [5]): 17%; Cell protein in untreated control (H4 [6]): 0%
NC(=O)C(F)[C@H](N)C(=O)O.N[C@@H](CC(=O)O)C(=O)O (mixture of isomers; form 1) | 93% | 68% | –
